T cruzi repl: T. cruzi replication inhibition. actives 1.4% (n = 300,000). AID 1885. T. cruzi beta-gal in NIH3T3, luminescence, 90 h. inhibition, % (no concentration beside the values);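 active means mean inhibition across valid replicates above about 55%, limit read from the data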;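 further: signal also drops with host cell toxicity which is not excluded here; higher percent means less beta-gal luminescence so fewer parasites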
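Assay system: NIH/3T3 fibroblasts plus reporter T. cruzi. Amount: NIH/3T3 cells, 5,000 per well. Buffer or medium: DMEM, 2% fetal bovine serum. Doses: compound pinned at 50 nL/well, DMSO. Schedule: ≥90 h infection period, 3 h prior cell attachment. Signal: luminescent β-galactosidase signal after 60 min lysis. Read-out: parasite load inhibition, %.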
Beta apoptosis: beta cell apoptosis inhibition; actives 0.8% (n = 300,000); INS-1E cytokine-induced death, ATP luminescence, 48 h; percent of positive-control rescue, neutral wells zero; protection from apoptosis, % (concentration not given with the values);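 active means Every replicate reaches about 75%, or at least half do and their mean reaches it too, limit read from the data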;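 further: higher means more ATP so stronger rescue from cytokine killing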
CHOP UPR activ: apoptotic UPR (CHOP) activation | CHO-CHOP luciferase reporter, luminescence; percent of tunicamycin response over DMSO baseline | activation, % at 10 µM | actives 0.34% (n = 330,000) | AID 449763;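 active means at 10 µM dose, activation of 40% or more, normalized to positive control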
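Assay system: CHO-CHOP cells, stable luciferase reporter of PERK-eIF2a-CHOP signalling / Buffer or medium: F12 plus 10% serum / Compound dosing: one dose, 10 µM in 0.5% DMSO / Times: 6 h compound treatment, 37 °C / Technique: luciferase luminescence / Read-out: % reporter activation, DMSO baseline versus tunicamycin full activation / Benchmarks: tunicamycin and DMSO controls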
CSC inhib: blocks cancer stem cells | actives 1.1% (n = 300,000) | inhibition, % at 7.5 µM | AID 2717 | cancer stem cell-like cells viability, luminescence; in the data active means inhibition above about 75%; tested in HMLE shEcad cells
UPR XBP1 act: adaptive UPR (XBP1) activation | CHO-XBP1 luciferase reporter, IRE1-XBP1 UPR activation, luminescence; percent of tunicamycin response, DMSO as zero | activation, % at 20 µM | actives 0.33% (n = 330,000) | AID 463104;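 active means versus positive control, 20 µM dose yields 30% or more activation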
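Signal: luciferase luminescence; Assay system: CHO-XBP1 luciferase reporter cells; Amount: one thousand reporter cells per well; Dosing: 20 µM single concentration, DMSO 1%; Benchmarks: high control tunicamycin 10 µg/mL final, low control DMSO vehicle only; Schedule: 6 h compound exposure at 37 °C, 5% CO2; Evaluation: percent activation relative to tunicamycin reference.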
Mdm2 MdmX PPI: human Mdm2/MdmX binding inhibition; AID 485346; actives 3% (n = 330,000); SaOS-2 split-luciferase Mdm2/MdmX complementation, luminescence; inhibition, % at 8 µM; O15151+Q00987;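 active means inhibition of at least 50% at 8 µM in the primary screen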
Target sequence (O15151 whole entry, looked up): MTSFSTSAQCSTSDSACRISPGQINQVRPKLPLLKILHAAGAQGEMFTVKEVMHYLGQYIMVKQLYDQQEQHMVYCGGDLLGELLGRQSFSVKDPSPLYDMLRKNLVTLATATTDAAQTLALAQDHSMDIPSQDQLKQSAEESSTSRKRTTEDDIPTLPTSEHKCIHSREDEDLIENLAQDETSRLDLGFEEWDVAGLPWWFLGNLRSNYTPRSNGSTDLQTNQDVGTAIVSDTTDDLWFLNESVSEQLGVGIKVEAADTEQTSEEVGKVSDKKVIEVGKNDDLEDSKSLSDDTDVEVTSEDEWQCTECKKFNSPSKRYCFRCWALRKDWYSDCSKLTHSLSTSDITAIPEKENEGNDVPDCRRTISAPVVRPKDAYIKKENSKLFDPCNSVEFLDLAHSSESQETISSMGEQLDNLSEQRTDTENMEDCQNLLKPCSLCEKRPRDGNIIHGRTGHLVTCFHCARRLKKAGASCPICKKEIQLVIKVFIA
Target sequence (Q00987 whole entry, looked up): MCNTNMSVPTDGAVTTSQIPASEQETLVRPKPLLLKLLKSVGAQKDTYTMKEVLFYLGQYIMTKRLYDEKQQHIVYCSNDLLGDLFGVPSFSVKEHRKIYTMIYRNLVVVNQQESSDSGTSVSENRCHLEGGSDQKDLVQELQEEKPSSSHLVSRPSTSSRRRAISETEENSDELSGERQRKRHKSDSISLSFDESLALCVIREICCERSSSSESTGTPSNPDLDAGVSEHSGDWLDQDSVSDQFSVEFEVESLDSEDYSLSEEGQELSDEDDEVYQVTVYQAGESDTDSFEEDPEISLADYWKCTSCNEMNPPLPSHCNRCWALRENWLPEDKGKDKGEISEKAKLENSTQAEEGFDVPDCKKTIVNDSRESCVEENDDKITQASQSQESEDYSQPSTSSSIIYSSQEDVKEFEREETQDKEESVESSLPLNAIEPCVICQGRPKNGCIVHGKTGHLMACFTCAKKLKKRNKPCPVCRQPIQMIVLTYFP
Mdm2 MdmX conf: confirmation of human Mdm2/MdmX interaction inhibitors | actives 55% (n = 10,000) | shares compounds with Mdm2 MdmX PPI | Mdm2-MdmX binding, luminescent assay | AID 489028 | inhibition, % at 8 µM; in the data active means inhibition above about 40%
Full FLuc ctr: full-length luciferase inhibition in Mdm2/MdmX counter-screen | inhibition, % at 8 µM | SaOS-2 full-length luciferase counterscreen, luminescence | actives 77% (n = 6,200) | shares compounds with Mdm2 MdmX PPI;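 active means mean inhibition at 8 µM reaching about 37%, which flags the compound as non-specific, limit read from the data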;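 further: p53-null SaOS-2 cells with luciferase driven by a doxycycline-inducible promoter; compound on cells about two nights before reading with doxycycline added after day one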
Each line names hits and unclear results; the compound was inactive in the other large screens (follow-up assays come after a bar, where shown). Hits are enriched below; roughly 5% of the tested compounds scored in any of these assays.

CCn1c(CC(=O)Nc2ccccc2F)nnc1SCC(=O)Nc1nncs1	none
Cn1c(=O)n(C)c2cc([N+](=O)[O-])c(N3CCN(S(=O)(=O)c4ccc(C(C)(C)C)cc4)CC3)cc21	Mdm2 MdmX PPI 60.0 | Mdm2 MdmX conf inactive | Full FLuc ctr 70.5
CCN(CC)CCCN=C1N[C@@H](c2cccc(F)c2)C(C(=O)OC)=C(C)N1Cc1ccccc1	Mdm2 MdmX PPI 100 (no result: T cruzi repl) | Mdm2 MdmX conf 83 | Full FLuc ctr 59
Cc1ccc2sc(N(CCCN(C)C)C(=O)c3ccc(S(=O)(=O)N(C)C)cc3)nc2c1C	none
CN1C2CCC1/C(=C\c1ccc(F)cc1)C(=O)/C2=C/c1ccc(F)cc1	Mdm2 MdmX PPI 89 | Mdm2 MdmX conf 53 | Full FLuc ctr inactive
Cc1cc(C)cc(SCc2noc(C(=O)NCCN(C)C)c2C(=O)NCCN(C)C)c1	Mdm2 MdmX PPI 89 | Mdm2 MdmX conf 47 | Full FLuc ctr 49
Cc1nn(-c2ccc(C(=O)NCC(c3ccco3)N3CCCC3)cc2)c(C)c1Cl (stereo not drawn)	none (no result: T cruzi repl, CSC inhib)
COc1cc(C(=O)NC2CCCc3c2cnn3-c2ccccc2F)cc(OC)c1OC (stereo not drawn)	none
COc1ccc(NC(=O)C2=C(C)Nc3nc(CCCO)nn3C2c2ccc(OC)c(OC)c2)cc1 (stereo not drawn)	none
CCN(CC)CCCN=C1N[C@@H](c2cccc(C(F)(F)F)c2)C(C(=O)OC)=C(C)N1CC	Mdm2 MdmX PPI 100 (no result: T cruzi repl, CSC inhib) | Mdm2 MdmX conf 75 | Full FLuc ctr inactive
COC(=O)C1=C(C)N(Cc2ccccc2)C(=NCc2ccccc2)N[C@H]1c1ccccc1	Mdm2 MdmX PPI 91 (no result: T cruzi repl) | Mdm2 MdmX conf inactive
COc1ccc(/C=C2/SC(=S)N(CCCC(=O)Nc3ccccc3C(=O)O)C2=O)cc1	none
O=C(NC(Nc1ncc(S(=O)(=O)c2ccc([N+](=O)[O-])cc2)s1)(C(F)(F)F)C(F)(F)F)c1ccc(Cl)cc1	Beta apoptosis 112.6, CSC inhib 89.4, Mdm2 MdmX PPI 97.0 | Mdm2 MdmX conf 95.8 | Full FLuc ctr inactive
O=[N+]([O-])c1ccc(-c2nc(C(Cl)Cl)c3ccccc3n2)cc1	Beta apoptosis 94.0, CSC inhib 96.9, Mdm2 MdmX PPI 99.0 | Mdm2 MdmX conf 100.1 | Full FLuc ctr 51.5
CC(C)Oc1ccc(CNC(=S)N/N=C/c2cccnc2)cc1	none
O=C(N/N=C/c1ccccc1O)c1cccc2ccccc12	Mdm2 MdmX PPI 52.6 (no result: Beta apoptosis, CSC inhib) | Mdm2 MdmX conf 53.3 | Full FLuc ctr 46.0
COC(=O)CC1C(=O)NCCN1C(=O)CSc1nnnn1-c1ccc(OC)cc1 (stereo not drawn)	none
COc1ccc(C2(c3ccc(OC)cc3)NC(=O)N(CC(=O)NC3CCCC3)C2=O)cc1	none
CCN(CC)CCNC(=O)c1ccc(NC(=O)c2ccc(Cl)c(S(=O)(=O)N3CCCCCC3)c2)cc1	Mdm2 MdmX PPI 94.1 | Mdm2 MdmX conf inactive
COc1cc(NC(=S)N2CCN(C(c3ccccc3)c3ccccc3)CC2)cc(OC)c1	Mdm2 MdmX PPI 67 | Mdm2 MdmX conf inactive
CC1(C)C2CCC(C2)C1(C)NC(=O)CNC1CCCCC1 (stereo not drawn)	none
O=C(CNS(=O)(=O)c1cccc2nsnc12)NCCc1ccccc1	none
Cc1csc(SCC(=O)Nc2nc(-c3ccccc3)cs2)n1	none
O=C(Nc1ccc(F)cc1)Nc1nnc(COc2ccccc2F)s1	Mdm2 MdmX PPI 91.4 | Mdm2 MdmX conf 82.0 | Full FLuc ctr 44.2
Cc1ccc(OCCN2CCN(CC(O)Cn3c4ccccc4c4ccccc43)CC2)cc1 (stereo not drawn)	CSC inhib 89.6, Mdm2 MdmX PPI 84.6 | Mdm2 MdmX conf inactive
CC1CN(c2ncc(/C=N/NC(=O)c3ccccc3O)s2)CC(C)O1 (stereo not drawn)	none
COc1ccc(C(O)P(=O)(OC2CCCCC2)c2ccc(N(C)C)cc2)cc1OC (stereo not drawn)	none
